# Compound activity from PubChem.
# The list is a sample of the results.
# Apaf1 activ – human Apaf-1 activation. activity change, negative = activation, % at 20 µM. O14727. 0.31% of 330,000 active. Apaf-1 apoptosome caspase-3 activation, DEVD-Rh110 fluorescence; stronger effect = lower value. AID 489031;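 active = activity change at or below -40% at 20 µM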
# Target sequence (O14727 whole entry, looked up): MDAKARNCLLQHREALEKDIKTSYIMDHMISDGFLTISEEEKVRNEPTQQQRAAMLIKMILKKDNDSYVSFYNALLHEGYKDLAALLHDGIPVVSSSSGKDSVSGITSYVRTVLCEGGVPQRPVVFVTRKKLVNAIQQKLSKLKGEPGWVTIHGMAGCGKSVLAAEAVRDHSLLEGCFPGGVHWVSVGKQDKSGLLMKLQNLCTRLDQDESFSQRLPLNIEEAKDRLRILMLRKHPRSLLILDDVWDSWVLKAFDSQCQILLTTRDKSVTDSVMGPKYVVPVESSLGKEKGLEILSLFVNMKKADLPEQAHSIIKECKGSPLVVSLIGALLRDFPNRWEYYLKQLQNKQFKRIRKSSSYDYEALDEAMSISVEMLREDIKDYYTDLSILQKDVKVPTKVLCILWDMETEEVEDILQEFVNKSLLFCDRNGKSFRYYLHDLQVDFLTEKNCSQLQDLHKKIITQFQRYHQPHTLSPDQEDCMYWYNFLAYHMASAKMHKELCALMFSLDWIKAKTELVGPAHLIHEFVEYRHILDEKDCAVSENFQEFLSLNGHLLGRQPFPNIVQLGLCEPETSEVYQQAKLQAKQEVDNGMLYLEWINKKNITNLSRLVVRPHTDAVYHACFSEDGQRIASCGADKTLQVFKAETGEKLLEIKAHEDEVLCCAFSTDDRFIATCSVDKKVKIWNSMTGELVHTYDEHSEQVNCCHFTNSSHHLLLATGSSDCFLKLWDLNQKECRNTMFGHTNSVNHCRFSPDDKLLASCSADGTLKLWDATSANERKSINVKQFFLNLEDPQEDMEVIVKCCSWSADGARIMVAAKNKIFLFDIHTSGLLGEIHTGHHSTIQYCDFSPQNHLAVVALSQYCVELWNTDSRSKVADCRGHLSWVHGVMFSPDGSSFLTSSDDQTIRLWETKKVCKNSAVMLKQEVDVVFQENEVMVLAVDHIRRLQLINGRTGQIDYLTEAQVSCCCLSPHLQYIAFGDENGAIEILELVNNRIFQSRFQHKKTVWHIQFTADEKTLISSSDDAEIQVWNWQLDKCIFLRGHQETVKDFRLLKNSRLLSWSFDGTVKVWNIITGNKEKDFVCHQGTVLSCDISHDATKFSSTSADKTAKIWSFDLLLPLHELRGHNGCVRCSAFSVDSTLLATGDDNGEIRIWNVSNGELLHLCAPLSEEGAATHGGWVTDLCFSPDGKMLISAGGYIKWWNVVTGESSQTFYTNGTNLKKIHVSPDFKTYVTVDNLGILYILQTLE
#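 Material: reconstituted apoptosome of Apaf-1, cytochrome c, caspase-9, procaspase-3; times: 30 min preincubation, 50 min reaction, room temperature; measured by: fluorescence, 540 nm emission, 480 nm excitation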
# Rh110 act interf – interferes with Rh110 fluorescence, flagging false Apaf-1 activators. shares compounds with Apaf1 activ. Rh110 fluorescence interference, quenched caspase reaction, Ex480/Em540. fluorescence interference (activity change), % at 20 µM, hits read low. 980 tested, under 10 active. AID 504616;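 active = mean activity change at or below -40% when tested at 20 µM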
# Apaf-1 act conf – Apaf-1 (human) activation, single-dose confirmed; shares compounds with Apaf1 activ; reconstituted apoptosome caspase-3 activity, DEVD-Rh110 fluorescence; stronger effect = lower value; activity change, negative = activation, % at 20 µM; 5% of 980 active; AID 504617;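 active = mean activity change at or below -40%, meaning activation of 40% or more, at 20 µM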
# Fluor interf act – shows fluorescence interference in the Apaf-1 activator assay format | shares compounds with Apaf1 activ | fluorescence interference counterscreen | EC50, µM | 55 tested, under 10 active | AID 588592; call rule not given here
# Hits are given with their value; - = inactive; . = no result given.
SMILES,Apaf1 activ,Rh110 act interf,Apaf-1 act conf,others
O=C(NCC(c1ccco1)N1CCCC1)c1cccc(S(=O)(=O)Nc2ccc(Br)cc2)c1 (configuration not stated),-,.,.,
CC(=O)N=Cc1c(C)c(C#N)c(=O)n(C)c1O,-,.,.,
CCN(CC)C(=O)[C@H]1CC(CC(=O)NC/C=C(\C)CCC=C(C)C)C(=O)N2CCc3c([nH]c4ccc(OC)cc34)[C@]12C (some centres not stated),-,.,.,
O=C(N/N=C\C=C\c1ccc([N+](=O)[O-])o1)c1cccs1,-,.,.,
FC(F)(F)c1cc(CO[C@@H]2CCCN[C@@H]2c2ccccc2)cc(C(F)(F)F)c1,-,.,.,
Cc1ccc(S(=O)(=O)NCc2ccc3c(c2)cc(C)n3C)cc1,-,.,.,
CCCCc1ccc(Nc2nc(CCC)cc(=O)[nH]2)cc1,-,.,.,
c1ccc(CC2CCN(c3nc4ccccc4n4nnnc34)CC2)cc1,-,.,.,
Cc1sc2ncnc(N3CCC(C(=O)Nc4ccc(Cl)c(Cl)c4)CC3)c2c1C,-,.,.,
CC(C)C[C@@H]1CN=C(N)N1C[C@@H]1CCCN1C[C@@H](C(C)C)N1C[C@@H](Cc2ccccc2)N(CCCC2CCCC2)C1=N,-,.,.,
Cc1ccc(C)n1-c1nn(S(=O)(=O)c2cccc3cccnc23)c2cccc(F)c12,-40,-,-,
CC(C)CNC(=O)c1c(F)c(F)c(F)c(F)c1F,-54,-,-,
O=C1C2C3C=CC(C3)C2C(=O)N1CNc1ccc(O)cc1 (configuration not stated),-,.,.,
CCOc1ccc(S(=O)(=O)N(CC(=O)N2CCc3ccccc32)Cc2ccco2)cc1,-307,-,-,
O=C(CSc1c[nH]c2ccccc12)N1CCOCC1,-42.2,-,-,
CC(C)(C)NC(=O)c1cc(-c2ccc3c(c2)OCO3)nc2ccccc12,-71.3,-,-,
COc1cccc(CNc2cccc3cccnc23)c1O,-,.,.,
Cc1c(C)n(CCC(=O)O)c2ccccc12,-70,-,-,
C/C=C(\C)C(=O)NCCN1C2=NC[C@@H](Cc3ccccc3)N2C[C@@H]1Cc1ccc(OC)cc1,-,.,.,
CCOc1ccc(C(=O)C(C)=O)c(OCC)c1,-43.8,-,-,
COC(=O)CCC(=O)OC1(C)C(=O)C2=CN(C(CO)CO)C(c3ccc(OC)cc3)=CC2=C(Br)C1=O (configuration not stated),-,.,.,
COc1ccc(C(CNC(=O)c2cc3c(s2)CCC(C)C3)N2CCCC2)cc1 (configuration not stated),-,.,.,
O=C(Nc1ccc2nsnc2c1)N1CCCCC1,-,.,.,
C#CCOCCOCCOCCNc1nc(N2CCN(C(=O)CCCCCCCCCCNC(=O)[C@H](CCCCN)n3cc(CCO)nn3)CC2)nc(N2CCN(C(=O)CCCCCCCCCCNC(=O)[C@H](CCCN=C(N)N)n3cc(C[C@@H](C)CC)nn3)CC2)n1,-,.,.,
COc1ccc(NC(=O)CCCCCN2C(=O)c3cccc([N+](=O)[O-])c3C2=O)c(OC)c1,-,.,.,
SMILES,Apaf1 activ,Rh110 act interf,Apaf-1 act conf,others
Oc1ccc(N=Cc2ccc(O)c(O)c2)cc1,-,.,.,
CCOC(=O)C1(CCOc2ccccc2)CCN(CC(O)CO)CC1 (configuration not stated),-53,-,-,
COc1ccccc1/C=C/C(=O)OCC(=O)NC1CCS(=O)(=O)C1 (configuration not stated),-78,-,-,
O=C1Cc2ccccc2C(=O)N1CCc1ccccc1,-,.,.,
CC(C)(O)C#Cc1ccc(CN2CCC(n3nccc3NC(=O)C3CC3)CC2)cc1,-78.6,-,-,
Oc1cccc(C=Nc2cccc3ccccc23)c1O,-,.,.,
Cc1ccc(S(=O)(=O)N2CCC(C(=O)OCC(=O)N(C)CC(=O)Nc3ccc(F)cc3)CC2)cc1C,-,.,.,
CC(=O)N(Cc1ccc(F)cc1)C1=C(NCCc2ccccc2)C(=O)c2ccccc2C1=O,-,.,.,
O=C(COc1ccc2ccc(=O)oc2c1)Nc1ccc(N2CCCCC2)cc1,-,.,.,
COc1ccc(C[C@H]2CN3C(=NC[C@@H]3Cc3ccccc3)N2CCNC(=O)c2ccc(C)c(Br)c2)cc1,-,.,.,
CN(C)S(=O)(=O)c1cccc(NC(=O)COC(=O)/C=C/c2ccco2)c1,-,.,.,
CC(C)Cc1nnc(NC(=O)C2CSC3(C)CCC(=O)N23)s1 (configuration not stated),-83,-,-,
COc1cc(C2Nc3cccc4cccc(c34)N2)cc(OC)c1OC(C)=O,-,.,.,
O=C(NC1CC1)c1ccc(CS(=O)c2ccccc2)o1 (configuration not stated),-97,-,-,
COc1ccccc1C(CNC(=O)c1ccc(S(=O)(=O)NCc2ccco2)cc1)N(C)C (configuration not stated),-53,-,-,
COc1ccc(CN(C)C(C)C(=O)Nc2ccc(S(=O)(=O)N3CCCC3)cc2)c(OC)c1OC (configuration not stated),-83,.,.,
CC1=NN(c2ccc(F)cc2)C(=O)C1C(c1cccc(O)c1)c1c(C)[nH]n(-c2ccc(F)cc2)c1=O (configuration not stated),-,.,.,
CSc1ccc(/C=N/NC(=O)CNc2cccc3ccccc23)cc1,-,.,.,
CCSc1ncc(Cl)c(C(=O)Nc2ccc(S(=O)(=O)Nc3ncccn3)cc2)n1,-76,-,-,
C=CCc1cccc(/C=N/NC(=O)CNc2cccc3ccccc23)c1O,-,.,.,
OCc1cc(C(O)CNCCCCCCOCCCCc2ccccc2)ccc1O (configuration not stated),-,.,.,
N#Cc1nc(-c2ccc(OCc3ccc(Cl)cc3)cc2)oc1N1CCC(C(N)=O)CC1,-82.1,-,-96.4,Fluor interf act=-
COc1ccc(C(=O)n2nc(-c3ccccc3)nc2N)cc1OC,-363,-,-,
O=S(=O)(c1ccc2nc(-c3ccco3)c(-c3ccco3)nc2c1)N1CCOCC1,-,.,.,
COc1ccc(/C=C2/C(=O)N(c3ccccc3)N=C2C)cc1OC,-,.,.,
SMILES,Apaf1 activ,Rh110 act interf,Apaf-1 act conf,others
CN(C1=C(NC(=O)c2ccccc2)C(=O)c2ccccc2C1=O)C1CCS(=O)(=O)C1 (configuration not stated),-,.,.,
COc1cc(OC)c(OC)cc1/C=N/N(C)c1ccccc1,-78,-,-,
COc1ccc2[nH]c3c4c(ccc3c2c1)C(=O)C=CC4=O,-,.,.,
O=C1C2=C(c3ccccc31)[N+](=O)C1CCCCC1N2[O-] (configuration not stated),-,.,.,
C#CCOCCOCCOCCNc1nc(N2CCN(C(=O)[C@H](Cc3cc4ccccc4[nH]3)n3cc([C@@H](N)CC(C)C)nn3)CC2)nc(N2CCN(C(=O)[C@H](Cc3cc4ccccc4[nH]3)n3cc([C@@H](N)CC(C)C)nn3)CC2)n1,-,.,.,
Nc1ccc(Br)c2cccnc12,-,.,.,
Cc1ccc2c(C)nc(Nc3nc(CSc4nc5ccccc5[nH]4)cc(=O)[nH]3)nc2c1,-71,-,-,
CCN(CC)c1nc(OCCNC(=O)Nc2ccccc2)nc(N(CC)CC)n1,-52,-,-,
CC1CC(C)CN(CCCNC(=O)CN2C(=O)c3cccnc3Oc3ccc(Cl)cc32)C1 (configuration not stated),-148.2,-,-,
COc1ccc(OC)c(C2CC(=O)N3CN(c4cccc(Cl)c4)CSC3=C2C#N)c1 (configuration not stated),-,.,.,
COc1ccc2c(c1)CC/C(=C\Nc1ccc3c(c1)OCO3)C2=O,-,.,.,
CCOC(=O)C1CCN(C(=O)c2ccc3c(c2)NC(=O)/C(=C\c2cccc(C)c2)S3)CC1,-,.,.,
COc1ccc(NC(=S)N2CCC(C(=O)c3ccc(C)cc3)CC2)cc1,-102.6,-,-,
O=C(Cn1cc(S(=O)(=O)Cc2ccccc2)c2ccccc21)N1CCOCC1,-232.7,-,-,
